Laboratory results: ChEMBL document CHEMBL3856278, “Antitumor Activity of Lankacidin Group Antibiotics Is Due to Microtubule Stabilization via a Paclitaxel-like Mechanism” (J Med Chem, 2016)
pEC50, pIC50, pKd: −log10 of the molar value. The source made the active and inactive calls. The rule behind the calls is not given here.

Experiments:
[1] = target: Tubulin alpha-1A /beta chains (Homo sapiens, UniProt P07437+Q71U36); experiment: (§1) Binding affinity to human recombinant tubulin alpha 1A/tubulin beta chain after 30 mins by fluorescence quenching assay; format: protein-complex assay
Summary of the method: (§2)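 Free tubulin dimers (porcine brain tubulin, or recombinant human αI-βI) at 2 μM final in 10 mM sodium phosphate, 10 mM MgCl2, 1 mM GTP, 0.5% DMSO, 250 mM sucrose, pH 7.0. Held on ice 10 min, then ligand added at 5–100 μM final. Incubated 30 min at 25 °C, then rotated 1 h at room temperature. Tryptophan emission read at 310–400 nm with 295 nm excitation. Kd derived by Stern–Volmer fit.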

[2] = target: Tubulin alpha-1A /beta chains (Homo sapiens) (UniProt Q71U36+P07437); experiment: as §1; format: protein-complex assay; summary of the method: as §2
Sus scrofa [3] = organism: Sus scrofa; experiment: Induction of porcine tubulin polymerization assessed as doubling of final polymer mass at 100 uM measured every 94 secs
Summary of the method: (§3)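 Assembly followed at 37 °C by OD340 every 94 s for 61 cycles. Averaged curves from three runs were analysed for nucleation, Vmax and final polymer mass.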

[4] = Cytotoxicity against human T47D cells assessed as decrease in cell viability after 96 hrs by CellTiter-Blue assay; format: functional, cell-based
Summary of the method: (§4)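 HeLa cells in DMEM with 10% FBS; T47D cells in RPMI1640 with 10% FBS, insulin and pyruvate. Cells seeded at 2000 per well 24 h before treatment. Triplicate wells given increasing drug concentrations in DMSO for 48, 72 or 96 h. Viability read by CellTiter-Blue fluorescence (560ex/590em) after 2–4 h with reagent. Run twice; mean and SEM reported.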

Sus scrofa [5] = organism: Sus scrofa; experiment: Stabilization of rhodamine labeled porcine microtubule assessed as appearance of long strands microtubules at 10 uM after 5 mins by upright fluorescence microscopic analysis
Summary of the method: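 Rhodamine-labeled tubulin mixed 1:4 with unlabeled tubulin to 5 mg/mL in G-PEM (12% glycerol, pH 7.0). Polymerized 20 min at 37 °C, then drug added to 10 μM and incubated 5 min more at 37 °C. Diluted to 1.3 mg/mL and imaged immediately by fluorescence microscopy with a 40× oil objective.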

T47D [6] = experiment: Stabilization of interphase microtubule network in human T47D cells at 1 mM after 2 hrs by DAPI staining-based immunofluorescence assay; format: cell-based
Summary of the method: (§5)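 T47D cells seeded on coverslips and synchronized. Treated 2 h with drug (colchicine 0.5 μM, paclitaxel 100 nM, lankacidin C 1 mM) against a 1% DMSO control. Stained with anti-tubulin antibody and Alexa Fluor 488 secondary, DNA counterstained with DAPI. Imaged by epifluorescence microscopy with a 63× objective.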

[7] = (§6) Binding affinity to free porcine brain tubulin dimers after 30 mins by fluorescence quenching assay; set-up: species or system Sus scrofa; summary of the method: as §2
Sus scrofa [8] = organism: Sus scrofa; experiment: as §6; summary of the method: as §2
Sus scrofa [9] = organism: Sus scrofa; experiment: Induction of porcine tubulin polymerization assessed as maximum growth rate at 10 uM measured every 94 secs (reference value: 13 milliOD/min); summary of the method: as §3
[10] = Binding affinity to paclitaxel binding site of porcine microtubule after 1 hr by Michaelis-Menten plot analysis; set-up: species or system Sus scrofa; settings: read-out: Kd(app)
T47D [11] = experiment: Stabilization of interphase microtubule network in human T47D cells assessed as disruption of mitotic spindles at 1 mM after 2 hrs by DAPI staining-based immunofluorescence assay; format: cell-based; summary of the method: as §5
Sus scrofa [12] = organism: Sus scrofa; experiment: Induction of porcine tubulin polymerization assessed as decrease in duration of nucleation phase at 10 uM measured every 94 secs; summary of the method: as §3
Sus scrofa [13] = organism: Sus scrofa; experiment: Induction of porcine tubulin polymerization assessed as maximum growth rate at 100 uM measured every 94 secs (reference value: 13 milliOD/min); summary of the method: as §3
[14] = Cytotoxicity against human HeLa cells assessed as decrease in cell viability after 48 hrs by CellTiter-Blue assay; format: functional, cell-based; summary of the method: as §4
Sus scrofa [15] = organism: Sus scrofa; experiment: Induction of porcine tubulin polymerization assessed as bypass of nucleation phase at 100 uM measured every 94 secs; summary of the method: as §3
[16] = Cytotoxicity against human T47D cells assessed as decrease in cell viability after 48 hrs by CellTiter-Blue assay; format: functional, cell-based; summary of the method: as §4
[17] = Inhibition of flutax-2 binding to porcine microtubule assessed as flutax-2 EC50 at 128 uM after 1 hr by fluorescence assay (reference value: 248 +/- 50 nM); set-up: species or system Sus scrofa
Sus scrofa [18] = organism: Sus scrofa; experiment: Induction of porcine tubulin polymerization assessed as increase in final polymer mass at 10 uM measured every 94 secs; summary of the method: as §3
[19] = Cytotoxicity against human HeLa cells assessed as decrease in cell viability after 96 hrs by CellTiter-Blue assay; format: functional, cell-based; summary of the method: as §4
[20] = Cytotoxicity against human HeLa cells assessed as decrease in cell viability after 72 hrs by CellTiter-Blue assay; format: functional, cell-based; summary of the method: as §4
Sus scrofa [21] = organism: Sus scrofa; experiment: Inhibition of porcine tubulin polymerization assessed as maximum growth rate at 10 uM measured every 94 secs (reference value: 13 milliOD/min)
Summary of the method: (§7)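 Plate prewarmed to 37 °C; OD340 read at 37 °C every 94 s for 61 cycles with orbital shaking. Runs in triplicate, duplicate for mebendazole; the averaged curve gave phase lengths, Vmax and final polymer mass.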

Sus scrofa [22] = organism: Sus scrofa; experiment: Inhibition of porcine tubulin polymerization assessed as decrease in final polymer mass at 10 uM measured every 94 secs; summary of the method: as §7
Sus scrofa [23] = organism: Sus scrofa; experiment: Inhibition of porcine tubulin polymerization assessed as increase in duration of nucleation phase at 10 uM measured every 94 secs; summary of the method: as §7
Sus scrofa [24] = organism: Sus scrofa; experiment: Induction of porcine tubulin polymerization assessed as bypass of nucleation phase at 10 uM measured every 94 secs; summary of the method: as §7
T47D [25] = experiment: Stabilization of interphase microtubule network in human T47D cells assessed as disruption of mitotic spindles at 100 nM after 2 hrs by DAPI staining-based immunofluorescence assay; format: cell-based
Summary of the method: (§8)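 T47D cells in RPMI1640 with 2 mM L-glutamine, 10% FBS, 0.01 mg/mL insulin and 1 mM pyruvate were seeded on coverslips, synchronized, then given drug 2 h (1% DMSO solvent control). Anti-tubulin antibody with Alexa Fluor 488 secondary and 0.1 μg/mL DAPI for DNA; epifluorescence at 63×, interphase networks and mitotic spindles scored.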

T47D [26] = experiment: Stabilization of microtubule network in human T47D cells at 100 nM after 2 hrs by DAPI staining-based immunofluorescence assay; format: cell-based; summary of the method: as §8
T47D [27] = experiment: Destabilization of microtubule network in human T47D cells at 0.5 uM after 2 hrs by DAPI staining-based immunofluorescence assay; format: cell-based; summary of the method: as §5
Sus scrofa [28] = organism: Sus scrofa; experiment: Destabilization of rhodamine labeled porcine microtubule assessed as appearance of short strands microtubules at 10 uM after 5 mins by upright fluorescence microscopic analysis

Tubulin alpha-1A /beta chains, sequence (P07437 whole entry, looked up): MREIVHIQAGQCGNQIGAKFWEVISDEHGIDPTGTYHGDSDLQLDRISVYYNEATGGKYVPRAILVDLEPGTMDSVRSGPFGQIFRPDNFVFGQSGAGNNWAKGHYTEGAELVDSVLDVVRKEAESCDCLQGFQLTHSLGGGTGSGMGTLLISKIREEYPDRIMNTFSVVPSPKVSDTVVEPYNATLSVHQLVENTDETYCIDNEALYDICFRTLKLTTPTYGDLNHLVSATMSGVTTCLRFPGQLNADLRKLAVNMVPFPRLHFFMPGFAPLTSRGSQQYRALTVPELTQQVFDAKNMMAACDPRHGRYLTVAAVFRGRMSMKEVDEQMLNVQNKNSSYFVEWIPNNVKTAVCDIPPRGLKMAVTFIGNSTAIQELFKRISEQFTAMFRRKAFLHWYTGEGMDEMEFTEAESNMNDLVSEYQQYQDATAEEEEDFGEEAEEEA
Tubulin alpha-1A /beta chains, sequence (Q71U36 whole entry, looked up): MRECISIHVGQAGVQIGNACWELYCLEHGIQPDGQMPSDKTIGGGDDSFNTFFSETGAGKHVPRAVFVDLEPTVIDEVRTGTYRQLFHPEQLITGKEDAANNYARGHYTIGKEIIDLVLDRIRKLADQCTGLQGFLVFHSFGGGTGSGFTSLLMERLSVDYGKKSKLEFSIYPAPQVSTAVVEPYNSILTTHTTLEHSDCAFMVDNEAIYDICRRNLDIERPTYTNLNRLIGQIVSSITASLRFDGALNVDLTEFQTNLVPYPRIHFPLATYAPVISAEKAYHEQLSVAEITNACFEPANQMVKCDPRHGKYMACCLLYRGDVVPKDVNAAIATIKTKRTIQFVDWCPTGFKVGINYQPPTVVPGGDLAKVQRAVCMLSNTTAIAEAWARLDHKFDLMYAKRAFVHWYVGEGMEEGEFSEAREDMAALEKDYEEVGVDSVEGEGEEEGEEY
Tubulin alpha-1A /beta chains (Homo sapiens), sequence (P07437 whole entry, looked up): as the sequence (P07437 whole entry, looked up) above
Tubulin alpha-1A /beta chains (Homo sapiens), sequence (Q71U36 whole entry, looked up): as the sequence (Q71U36 whole entry, looked up) above

CC(=O)C(=O)N[C@@H]1/C=C(\C)C=C[C@@H](O)C/C=C(C)/C=C/[C@@H](O)C[C@H]2OC(=O)[C@]1(C)C(=O)[C@@H]2C
pKd [1]: 2.97
Activity [2]: Dose-dependent effect
Activity (Sus scrofa [3]): Active
pIC50 [4]: 4.95
Activity (Sus scrofa [5]): Active
Activity (T47D [6]): Active
pKd [7]: 3.26
Activity (Sus scrofa [8]): Dose-dependent effect
Vmax (milli optical density/minute) (Sus scrofa [9]): 18
pKd [10]: 4.30
Activity (T47D [11]): Active
Activity (Sus scrofa [12]): Active
Vmax (milli optical density/minute) (Sus scrofa [13]): 35
pIC50 [14]: 2.97
Activity (Sus scrofa [15]): Active
pIC50 [16]: 3.69
pEC50 [17]: 6.04
Activity (Sus scrofa [18]): Active
pIC50 [19]: 3.65
pIC50 [20]: 3.49

COC(=O)Nc1nc2cc(C(=O)c3ccccc3)ccc2[nH]1
Vmax (milli optical density/minute) (Sus scrofa [21]): 4
inhibition (Sus scrofa [22]): Active
inhibition (Sus scrofa [23]): Active

CC(=O)O[C@@H]1/C=C/C(C)=C/C[C@H](O)/C=C/C(C)=C/[C@@H](NC(=O)C(C)O)[C@]2(C)C(=O)O[C@H](C1)[C@@H](C)C2=O (stereo not given in full)
pKd [1]: 3.18
Activity [2]: Dose-dependent effect
pKd [7]: 2.96
Activity (Sus scrofa [8]): Dose-dependent effect

CC(=O)O[C@H]1C(=O)[C@@]2(C)[C@H]([C@H](OC(=O)c3ccccc3)[C@]3(O)C[C@H](OC(=O)[C@H](O)[C@@H](NC(=O)c4ccccc4)c4ccccc4)C(C)=C1C3(C)C)[C@]1(OC(C)=O)CO[C@@H]1C[C@@H]2O
Activity (Sus scrofa [5]): Active
Activity (Sus scrofa [24]): Active
Vmax (milli optical density/minute) (Sus scrofa [9]): 21
Activity (Sus scrofa [18]): Active
Activity (T47D [25]): Active
Activity (T47D [26]): Active

COc1cc2c(c(OC)c1OC)-c1ccc(OC)c(=O)cc1[C@@H](NC(C)=O)CC2
Activity (T47D [27]): Active
Activity (Sus scrofa [28]): Active
